# Test results: ChEMBL document CHEMBL4834402, “Discovery of TAK-981, a First-in-Class Inhibitor of SUMO-Activating Enzyme for the Treatment of Cancer” (J Med Chem, 2021)
# Calls of active or inactive are those of the source. The calls are words filed in the database; no cut-off is given here.
# How the values were obtained:
# [1] = target: T1, SUMO-activating enzyme (Homo sapiens, UniProt Q9UBT2); test: Inhibition of recombinant SAE (unknown origin) assessed as reduction in transfer of SUMO1 to UBC9 using SUMO1 as a substrate in presence of ATP at Km concentration by HTRF assay; format: protein-complex assay
# Outline: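 HTRF transthiolation assay measuring transfer of SUMO1 to UBC9, the E2 for SAE.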
# [2] = target: T2, NEDD8 activating enzyme (Homo sapiens, UniProt Q8TBC4); test: Inhibition of recombinant NAE (unknown origin) in presence of ATP at Km concentration by HTRF assay; format: protein-complex assay
# T2 sequence (Q8TBC4 whole entry): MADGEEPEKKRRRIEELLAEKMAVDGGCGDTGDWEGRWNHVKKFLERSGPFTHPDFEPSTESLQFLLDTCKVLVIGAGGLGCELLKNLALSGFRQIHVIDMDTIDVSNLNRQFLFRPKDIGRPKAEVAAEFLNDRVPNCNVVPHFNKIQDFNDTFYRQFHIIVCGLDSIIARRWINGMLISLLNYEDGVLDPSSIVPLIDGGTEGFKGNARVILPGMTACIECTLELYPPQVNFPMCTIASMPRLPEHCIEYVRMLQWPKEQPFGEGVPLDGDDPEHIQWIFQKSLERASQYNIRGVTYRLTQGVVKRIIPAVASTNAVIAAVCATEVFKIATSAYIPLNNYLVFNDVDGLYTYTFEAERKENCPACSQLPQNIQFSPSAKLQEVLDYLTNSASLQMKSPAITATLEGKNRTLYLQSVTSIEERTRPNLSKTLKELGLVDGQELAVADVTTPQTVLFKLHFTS
# T2 sequence (Q13564 whole entry): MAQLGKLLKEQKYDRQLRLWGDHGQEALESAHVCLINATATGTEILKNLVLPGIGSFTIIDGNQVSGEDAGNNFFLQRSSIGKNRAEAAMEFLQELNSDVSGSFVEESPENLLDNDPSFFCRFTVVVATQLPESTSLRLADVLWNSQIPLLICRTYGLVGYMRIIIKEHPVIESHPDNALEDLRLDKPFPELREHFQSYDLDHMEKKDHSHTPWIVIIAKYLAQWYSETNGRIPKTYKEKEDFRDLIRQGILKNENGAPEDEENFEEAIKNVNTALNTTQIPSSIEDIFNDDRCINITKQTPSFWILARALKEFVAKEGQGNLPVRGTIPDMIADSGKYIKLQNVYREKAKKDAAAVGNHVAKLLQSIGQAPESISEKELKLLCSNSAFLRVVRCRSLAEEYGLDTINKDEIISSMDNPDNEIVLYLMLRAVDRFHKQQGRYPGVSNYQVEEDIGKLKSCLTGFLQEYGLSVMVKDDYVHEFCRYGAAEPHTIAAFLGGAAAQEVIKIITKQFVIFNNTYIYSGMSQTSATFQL
# [3] = target: T1, SUMO-activating enzyme; test: Inhibition of SAE in human HCT116 cells assessed as reduction in redistribution of SUMO2/3 proteins from nucleus to cytosol incubated for 4 hrs by immunofluorescence assay; format: cell-based, HCT-116
# Outline: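 HCT-116 cells exposed to compound across a concentration range for 4 h, then stained with anti-SUMO2/3 monoclonal antibody. Automated imaging scored the nuclear (inner) to cytoplasmic (outer) SUMO2/3 ratio. IC50 taken from the dose response.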
# [4] = target: T3, SUMO-activating enzyme (Homo sapiens) (UniProt Q9UBE0+Q9UBT2); test: Inhibition of SAE in human HCT116 cells xenografted in NCr nude mouse assessed as reduction in SUMO2/3 protein conjugates at 50 mg/kg, iv and measured up to 16 hrs by immunohistochemistry analysis; format: organism-based; details: HCT-116
# Outline: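 HCT-116 tumors in female Ncr nude mice, n = 3 per time point, after a single IV dose at t = 0. SUMO2/3 conjugation in tumors measured by IHC at 2, 4, 8 and 16 h. Read-out is nuclei staining positive for SUMO2/3 conjugates over total nuclei, normalized to vehicle-treated animals (time = 0 h), expressed as percent inhibition.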
# [5] = target: T3, SUMO-activating enzyme (Homo sapiens); test: Inhibition of SAE in human OCI-Ly10 cells xenografted in NCr nude mouse assessed as reduction in SUMO2/3 protein conjugates at 25 mg/kg, iv and measured up to 24 hrs by immunohistochemistry analysis; format: organism-based; details: HCT-116, time hrs <=24
# [6] = target: T3, SUMO-activating enzyme (Homo sapiens); test: Inhibition of SAE in human HCT116 cells xenografted in NCr nude mouse assessed as improvement in SUMO-inhibitor adduct durability at 50 mg/kg, iv and measured up to 16 hrs by mass spectrometry; format: organism-based; details: HCT-116
# Outline: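 Single IV dose at t = 0 to female Ncr nude mice bearing HCT-116 tumors, n = 3 per time point. Tumors harvested 2, 4, 8 and 16 h post-injection. Read-out is the adduct/SAE ratio: quantity of SUMO-compound adduct over quantity of total SAE enzyme, both measured by mass spectrometry. Values are averaged per time point.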
# [7] = test system: HCT-116; test: Cytotoxicity against human HCT116 cells assessed as reduction in cell viability after 72 hrs by CellTiter-Glo luminescent assay; format: functional, cell-based; details: HCT-116, 72 h
# [8] = test system: HCT-116; test: Antitumor activity against human HCT-116 cells xenografted in Ncr/nude mouse assessed as tumor growth inhibition at 50 mg/kg, iv administered thrice per week for 21 days and measured twice weekly; format: functional, organism-based; details: time 21.0 day
# Outline: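 Female Ncr/nude mice carrying HCT-116 tumors (~200 mm3) were randomized, n = 8/group, with treatment from Day 1. Schedules were QD x21 (Days 1–21) or QD x3/week (three consecutive dosing days, four off). Tumor volume was measured twice weekly.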
# [9] = test system: OCI-Ly10; test: Antitumor activity against human OCI-Ly10 cells xenografted in CB17 SCID mouse assessed as tumor growth inhibition at 50 mg/kg, iv administered thrice per week for 21 days and measured twice weekly; format: functional, organism-based; details: time 21.0 day
# Outline: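 Female CB17 SCID mice carrying OCI-Ly10 tumors (~200 mm3) were randomized, n = 8/group, with treatment from Day 1. Schedules were QD x21 (Days 1–21) or QD x3/week (three consecutive dosing days, four off). Tumor volume was measured twice weekly.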
# [10] = Lipophilicity, logD of compound at pH 7.4; format: physicochemical; details: buffer
# [11] = Apparent permeability across apical to basolateral side in human Caco2 cells; format: ADME, cell-based; details: Caco-2
# [12] = Efflux ratio of apparent permeability across basolateral to apical side over apical to basolateral side in human Caco-2 cells; format: ADME, cell-based
# [13] = Solubility of compound in 10% hydroxypropyl-beta-cyclodextrin after 24 hrs; format: physicochemical
# [14] = target: Carbonic anhydrase 2 (Homo sapiens, UniProt P00918); test: Inhibition of recombinant human CA2 expressed in Escherichia coli using fluorescein diacetate as substrate at […] by fluorometric esterase assay
# [15] = Clearance in rat plasma at 1 mg/kg, iv; format: ADME, organism-based; details: in vivo
# [16] = Volume of distribution at steady state in rat plasma at 1 mg/kg, iv; format: ADME, organism-based; details: read-out: Vdss
# [17] = Half life in rat blood at 1 mg/kg, iv; format: ADME, organism-based
# [18] = AUC in rat blood at 10 mg/kg, po; format: ADME, organism-based; design: dose 10 mg/kg
# [19] = AUC in rat plasma at 10 mg/kg, po; format: ADME, organism-based; design: dose 10 mg/kg
# [20] = Oral bioavailability in rat blood at 10 mg/kg; format: ADME, organism-based
# [21] = Oral bioavailability in rat plasma at 10 mg/kg; format: ADME, organism-based
# T1 sequence (Q9UBE0 whole entry): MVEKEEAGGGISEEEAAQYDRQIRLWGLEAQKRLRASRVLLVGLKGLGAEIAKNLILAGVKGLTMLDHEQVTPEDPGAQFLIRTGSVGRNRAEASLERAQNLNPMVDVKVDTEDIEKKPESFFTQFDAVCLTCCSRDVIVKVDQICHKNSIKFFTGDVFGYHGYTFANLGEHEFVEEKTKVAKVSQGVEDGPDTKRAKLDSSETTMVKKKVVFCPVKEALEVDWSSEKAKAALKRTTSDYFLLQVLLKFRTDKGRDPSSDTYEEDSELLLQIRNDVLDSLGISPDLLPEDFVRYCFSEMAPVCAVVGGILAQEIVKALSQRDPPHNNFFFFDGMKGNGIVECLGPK
# T1 sequence (Q9UBT2 whole entry): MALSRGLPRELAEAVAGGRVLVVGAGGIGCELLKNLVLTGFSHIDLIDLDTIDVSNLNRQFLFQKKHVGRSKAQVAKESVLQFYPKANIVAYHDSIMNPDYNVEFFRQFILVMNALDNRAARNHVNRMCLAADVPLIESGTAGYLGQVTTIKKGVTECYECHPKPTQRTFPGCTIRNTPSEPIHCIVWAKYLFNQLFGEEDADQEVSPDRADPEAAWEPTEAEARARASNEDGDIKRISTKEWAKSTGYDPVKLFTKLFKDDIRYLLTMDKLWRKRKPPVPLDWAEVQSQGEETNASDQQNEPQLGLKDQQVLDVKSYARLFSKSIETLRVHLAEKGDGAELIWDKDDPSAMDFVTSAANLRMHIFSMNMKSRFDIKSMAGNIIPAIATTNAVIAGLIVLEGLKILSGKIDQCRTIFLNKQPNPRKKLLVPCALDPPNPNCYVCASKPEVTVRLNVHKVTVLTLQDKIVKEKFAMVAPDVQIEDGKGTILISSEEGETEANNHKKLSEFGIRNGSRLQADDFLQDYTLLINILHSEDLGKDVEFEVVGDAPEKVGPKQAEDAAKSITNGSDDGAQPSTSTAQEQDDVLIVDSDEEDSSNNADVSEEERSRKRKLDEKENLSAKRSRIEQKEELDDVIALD
structure (smiles),measurement,setting,value
Cc1sc(C(=O)c2cncnc2N[C@@H]2C[C@H](COS(N)(=O)=O)[C@@H](O)C2)cc1[C@@H]1NCCc2ccc(Cl)cc21,IC50,[1],1 nM
same,IC50,[2],960 nM
same,IC50,[3],15 nM
same,inhibition,[4],Active
same,inhibition,[5],Active
same,inhibition,[6],Active
same,EC50,[7],63 nM
same,Activity,[8],Active
same,Activity,[9],Active
same,logD,[10],2.1
same,Papp A→B,[11],0.3 ×10⁻⁶ cm/s
same,efflux ratio,[12],> 16
same,solubility at 24 h,[13],20 mg/mL
same,IC50,[14],20 nM
same,clearance,[15],61.7 mL/min/kg
same,Vd,[16],8.5 L/kg
same,half-life,[17],2.6 h
same,AUC,[18],32 µM·h
same,AUC,[19],0.3 µM·h
same,bioavailability,[20],10%
same,bioavailability,[21],7.3%
